From ChEMBL document CHEMBL1143356, “Synthesis and characterization of a peripherally restricted CB1 cannabinoid antagonist, URB447, that reduces feeding and body-weight gain in mice” (Bioorg Med Chem Lett, 2009)
Activity calls are given as the source filed them. The rule behind the calls is not given here.

Assays:
Mus musculus [1] = experiment: Antianalgesic activity in Swiss mouse assessed as inhibition of (R)-methanandamide-induced analgesic effect at 2 mg/kg, ip administered 30 mins before (R)-methanandamide challenge measured for 45 mins by formalin planter test; type: functional, organism-based; set-up: dose 2 mg/kg
Summary of the method: (§1)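 Formalin test in mice. Inject 10 μL of 5% formaldehyde (vehicle: saline/5% PEG-400/5% Tween-80) into the plantar paw, with (R)-methanandamide dissolved in the formalin. Give the antagonist i.p. 30 min before formalin. A blinded observer scores paw licking and biting for 45 min (phase I 0-15 min, phase II 15-45 min).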

Mus musculus [2] = experiment: Inhibition of WIN-55212-2-induced hypothermia in Swiss mouse assessed as change in body temperature at 2 mg/kg ip administered 30 mins before WIN-55212-2 challenge; type: functional, organism-based; set-up: dose 2 mg/kg
Summary of the method: (§2)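 Mice dosed i.p. Rectal temperature taken with a digital probe and reported as change from baseline.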

Mus musculus [3] = experiment: Inhibition of WIN-55212-2-induced catalepsy in Swiss mouse at 5 mg/kg ip administered 30 mins before WIN-55212-2 challenge measured after 30 mins by ring catalepsy test; type: functional, organism-based; set-up: dose 5 mg/kg
Summary of the method: (§3)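 Mice dosed i.p. Ring test scored by a blinded observer as total time cataleptic during a 3-min observation.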

Mus musculus [4] = experiment: Antiobesity activity in ob/ob mouse assessed as reduction of food intake at 20 mg/kg, ip once daily for 2 weeks; type: functional, organism-based; set-up: dose 20 mg/kg
Cannabinoid receptor 1 [5] = molecular target: T1, Cannabinoid receptor 1 (Rattus norvegicus, UniProt P20272); experiment: Displacement of [3H]WIN-55212-2 from CB1 receptor in rat cerebellar membrane by liquid scintillation counting; type: cell membranes, Cerebellum
Cannabinoid receptor 2 = Cannabinoid receptor 2 (Homo sapiens, UniProt P34972); experiment: Displacement of [3H]WIN-55212-2 from human CB2 receptor expressed in CHO-K1 cells by liquid scintillation counting; type: cell-based
Cannabinoid receptor 1 [6] = molecular target: T1, Cannabinoid receptor 1; experiment: Antagonist activity at CB1 receptor in rat cerebellar membrane assessed as inhibition of WIN-55212-2-induced [35S]GTPgammaS binding by liquid scintillation counting; type: functional, cell membranes, Cerebellum
Summary of the method: (§4)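 Rat cerebellar membranes (20 μg) from freshly dissected cerebella. Incubate 90 min at 30 °C with 0.05 nM [35S]GTPγS and graded compound concentrations, in 20 mM Tris pH 7.4 with 5 mM MgCl2, 0.1 M NaCl, 30 μM GDP, adenosine deaminase, 0.02% BSA and PMSF. Run ± 10 μM WIN-55212-2. Stop by centrifugation at 4 °C, wash the pellet, and count by liquid scintillation.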

[7] = molecular target: Cannabinoid receptor 1 (Rattus norvegicus) (UniProt P20272); experiment: Antagonist activity at CB1 receptor in rat cerebellar membrane by [35S]GTPgammaS binding assay; type: functional, cell membranes; settings: Cerebellum; summary of the method: as §4
[8] = molecular target: Cannabinoid receptor 2 (Mus musculus) (UniProt P47936); experiment: Agonist activity at mouse CB2 receptor expressed in HEK293 cells assessed as inhibition of isoproterenol-induced cAMP accumulation at 1 uM by radioimmunoassay; type: functional, cell-based
Summary of the method: (§5)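 Stably transfected HEK cells carrying mouse CB2. Rinse in HEPES buffer (15 min), preincubate with IBMX 10 mM (15 min), then incubate with IBMX ± isoproterenol 10 μM (15 min), all at 37 °C in a shaking bath. Cannabinoid is present in both the preincubation and the incubation.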

Mus musculus [9] = experiment: Anorexic activity in Swiss mouse assessed as reduction of food intake at 5 mg/kg, ip administered 30 mins before dark onset after 24 hrs; type: functional, organism-based; set-up: dose 5 mg/kg
Summary of the method: (§6)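 Male Swiss mice (20-25 g) housed singly in automated feeding cages after 4 days of habituation. Dose i.p. in saline/10% PEG-400/10% Tween-80 before dark onset. Weight of food removed is logged continuously and expressed as food per kg body weight.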

Mus musculus [10] = experiment: Anorexic activity in Swiss mouse assessed as reduction of food intake at 20 mg/kg, ip administered 30 mins before dark onset after 24 hrs; type: functional, organism-based; set-up: dose 20 mg/kg; summary of the method: as §6
Mus musculus [11] = experiment: Effect on motor activity in Swiss mouse assessed as number of light beam interruptions projecting across each cage at 20 mg/kg, ip; type: functional, organism-based; set-up: dose 20 mg/kg
Summary of the method: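 Male Swiss mice in the automated cages, dosed i.p. in saline/PEG-400/Tween-80 vehicle. Activity is counted as light-beam interruptions, recorded at the same time as feeding.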

[12] = Plasma concentration in Swiss mouse at 20 mg/kg, ip after 30 mins; type: ADME, organism-based; set-up: dose 20 mg/kg, route intraperitoneal; settings: read-out: Cmax
Summary of the method: (§7)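 Mice dosed i.p. Blood and snap-frozen tissue are extracted in CH3OH:CHCl3:H2O and analysed by LC/MS on a cyano column with a water/methanol gradient containing acetic acid and ammonium acetate, at 0.4 mL/min.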

[13] = Drug level in Swiss mouse white adipose tissue at 20 mg/kg, ip after 15 mins; type: ADME, organism-based; set-up: dose 20 mg/kg, route intraperitoneal; settings: in vivo, 0.25 h; summary of the method: as §7
Mus musculus [14] = experiment: Antianalgesic activity in Swiss mouse assessed as inhibition of (R)-methanandamide-induced analgesic effect at 20 mg/kg, ip administered 30 mins before (R)-methanandamide challenge measured for 45 mins by formalin planter test; type: functional, organism-based; set-up: dose 20 mg/kg; summary of the method: as §1
Mus musculus [15] = experiment: Inhibition of WIN-55212-2-induced hypothermia in Swiss mouse assessed as change in body temperature at 20 mg/kg ip administered 30 mins before WIN-55212-2 challenge; type: functional, organism-based; set-up: dose 20 mg/kg; summary of the method: as §2
Mus musculus [16] = experiment: Inhibition of WIN-55212-2-induced catalepsy in Swiss mouse at 20 mg/kg ip administered 30 mins before WIN-55212-2 challenge measured after 30 mins by ring catalepsy test; type: functional, organism-based; set-up: dose 20 mg/kg; summary of the method: as §3
Mus musculus [17] = experiment: Antiobesity activity in ob/ob mouse assessed as reduction of body weight gain at 20 mg/kg, ip once daily for 2 weeks; type: functional, organism-based; set-up: dose 20 mg/kg
[18] = Lipophilicity, log P of the compound; type: physicochemical; settings: octanol/water
[19] = molecular target: Cannabinoid receptor 2 (Mus musculus) (UniProt P47936); experiment: Agonist activity at mouse CB2 receptor expressed in HEK293 cells assessed as cAMP accumulation at 1 uM by radioimmunoassay; type: functional, cell-based; summary of the method: as §5

Chain of Cannabinoid receptor 2 (P34972 whole entry): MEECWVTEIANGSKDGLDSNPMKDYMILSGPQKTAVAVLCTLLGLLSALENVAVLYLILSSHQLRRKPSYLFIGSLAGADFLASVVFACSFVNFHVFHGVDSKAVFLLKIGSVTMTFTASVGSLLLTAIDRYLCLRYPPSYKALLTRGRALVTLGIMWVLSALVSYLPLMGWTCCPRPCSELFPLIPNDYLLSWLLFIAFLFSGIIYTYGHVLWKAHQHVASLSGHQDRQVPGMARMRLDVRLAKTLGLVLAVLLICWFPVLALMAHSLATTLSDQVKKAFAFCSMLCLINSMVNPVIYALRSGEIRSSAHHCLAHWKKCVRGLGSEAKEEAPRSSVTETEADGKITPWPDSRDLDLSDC
T1 sequence (P20272 whole entry): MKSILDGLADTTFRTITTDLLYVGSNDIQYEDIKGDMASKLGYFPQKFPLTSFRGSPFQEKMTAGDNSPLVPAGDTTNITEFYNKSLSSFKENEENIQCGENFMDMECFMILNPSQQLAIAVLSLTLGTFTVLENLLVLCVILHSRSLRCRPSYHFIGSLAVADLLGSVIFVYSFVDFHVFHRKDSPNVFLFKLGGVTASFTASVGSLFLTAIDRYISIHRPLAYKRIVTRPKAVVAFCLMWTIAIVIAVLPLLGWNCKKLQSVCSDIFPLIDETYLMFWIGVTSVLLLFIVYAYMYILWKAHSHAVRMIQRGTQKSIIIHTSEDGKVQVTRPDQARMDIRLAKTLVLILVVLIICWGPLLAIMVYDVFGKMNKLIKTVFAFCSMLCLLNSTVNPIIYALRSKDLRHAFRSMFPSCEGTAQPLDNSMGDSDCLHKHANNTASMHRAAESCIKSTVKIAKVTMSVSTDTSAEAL
Chain of Cannabinoid receptor 2 (Mus musculus) (P47936 whole entry): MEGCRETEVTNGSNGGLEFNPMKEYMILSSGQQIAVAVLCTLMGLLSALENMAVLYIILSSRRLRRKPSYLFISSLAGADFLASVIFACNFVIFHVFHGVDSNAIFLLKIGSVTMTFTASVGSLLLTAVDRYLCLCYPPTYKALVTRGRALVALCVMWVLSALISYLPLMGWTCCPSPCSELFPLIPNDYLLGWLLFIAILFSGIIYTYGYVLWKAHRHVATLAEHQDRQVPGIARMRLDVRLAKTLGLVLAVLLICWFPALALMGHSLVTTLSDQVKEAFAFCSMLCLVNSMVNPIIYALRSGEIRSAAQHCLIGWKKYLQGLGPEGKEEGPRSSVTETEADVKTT
Chain of Cannabinoid receptor 1 (Rattus norvegicus) (P20272 whole entry): as the sequence (P20272 whole entry) above

Cc1c(C(=O)NN2CCCCC2)nn(-c2ccc(Cl)cc2Cl)c1-c1ccc(Cl)cc1
Activity (Mus musculus [1]): Active | Activity (Mus musculus [2]): Active | Activity (Mus musculus [3]): Active | Activity (Mus musculus [4]): Active

Cc1[nH]c(-c2ccccc2)c(N)c1C(=O)c1ccccc1
IC50 (Cannabinoid receptor 1 [5]): > 1000 nM | IC50 (Cannabinoid receptor 2): > 1000 nM

Cc1c(C(=O)NN2CCCCC2)cc(-c2ccccc2)n1Cc1ccc(Cl)cc1
IC50 (Cannabinoid receptor 1 [5]): > 1000 nM | IC50 (Cannabinoid receptor 2): > 1000 nM

Cc1c(C(=O)NC2C3CC4CC(C3)CC2C4)cc(-c2ccccc2)n1Cc1ccc(Cl)cc1 (configuration not stated)
IC50 (Cannabinoid receptor 1 [5]): 70 nM | IC50 (Cannabinoid receptor 2): 11 nM

Cc1c(C(=O)c2ccccc2)c(N)c(-c2ccccc2)n1Cc1ccc(Cl)cc1
IC50 (Cannabinoid receptor 1 [5]): 313 nM | IC50 (Cannabinoid receptor 2): 41 nM | EC50 (Cannabinoid receptor 1 [6]): 4900 nM | Activity [7]: inactive | Activity [8]: 14.3 pmol | Activity (Mus musculus [9]): inactive | Activity (Mus musculus [10]): inactive | Activity (Mus musculus [11]): inactive | concentration at 0.5 h [12]: 596 nM | Cmax [13]: 42 nmol/g | Activity (Mus musculus [14]): Active | Activity (Mus musculus [15]): inactive | Activity (Mus musculus [16]): inactive | Activity (Mus musculus [17]): Active | logP [18]: 6.39 | Activity [19]: 5.9 pmol

Cc1c(C(=O)NC2CC3CCC2C3)cc(-c2ccccc2)n1Cc1ccc(Cl)cc1 (configuration not stated)
IC50 (Cannabinoid receptor 1 [5]): > 1000 nM | IC50 (Cannabinoid receptor 2): 420 nM

Cc1c(C(=O)c2ccccc2)cc(-c2ccccc2)n1Cc1ccc(Cl)cc1
IC50 (Cannabinoid receptor 1 [5]): > 1000 nM | IC50 (Cannabinoid receptor 2): 498 nM

Cc1c(C(=O)NC2C3CC4CC(C3)CC2C4)c(Br)c(-c2ccccc2)n1Cc1ccc(Cl)cc1 (configuration not stated)
IC50 (Cannabinoid receptor 1 [5]): > 1000 nM | IC50 (Cannabinoid receptor 2): 123 nM
